ChEMBL document CHEMBL3526151, “Reversible disulfide formation of the glutamate carboxypeptidase II inhibitor E2072 results in prolonged systemic exposures in vivo” (Drug Metab Dispos, 2012)

Columns and labels:
[1] = AUC(0 to infinity) in Sprague-Dawley rat at 10 mg/kg, po administered via gavage measured under fed conditions by LC-MS/MS analysis; type: ADME, organism-based; set-up: time infinity, dose 10 mg/kg, route oral; settings: plasma
Summary of the method: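 Nonfasted male Sprague-Dawley rats given a single 10 mg/kg oral dose in 50 mM HEPES buffered saline, pH 7.4. Plasma collected 0.25–24 h into heparin/NEM tubes and assayed by LC-MS/MS. Noncompartmental parameters derived, including Cl/F and Vd/F. Mean ± S.D., n = 6–9.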

[2] = Cmax in Sprague-Dawley rat at 10 mg/kg, iv by LC-MS/MS analysis; type: ADME, organism-based; set-up: dose 10 mg/kg, route intravenous; settings: in vivo
Summary of the method: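 Male Sprague-Dawley rats dosed intravenously at 10 mg/kg (n = 6). Blood sampling extended to 7 days into heparin tubes containing NEM. Plasma assayed for parent and homodisulfide by LC-MS/MS, calibration range 1–5000 ng/ml. Noncompartmental analysis, t1/2 = 0.693/λz. Mean ± S.D.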

Rattus norvegicus = experiment: Elimination half life in Sprague-Dawley rat at 10 mg/kg, iv by LC-MS/MS analysis; type: ADME, organism-based; set-up: dose 10 mg/kg, route intravenous; settings: in vivo
Summary of the method: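 Male Sprague-Dawley rats received a single IV dose of either 10 mg/kg parent drug (n = 6) or 5 mg/kg homodisulfide (n = 5), in 50 mM HEPES-buffered saline, pH 7.4. Blood was collected into NEM-containing heparinized tubes for up to 7 days. Parent drug and homodisulfide in plasma were quantified by LC-MS/MS. Terminal t1/2β was calculated as 0.693/λz.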

[3] = Tmax in cynomolgus monkey at 5 mg/kg, iv administered as bolus injection by LC-MS/MS analysis; type: ADME, organism-based, Macaca fascicularis; set-up: dose 5 mg/kg, route intravenous; settings: in vivo
Summary of the method: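 Cynomolgus monkeys (n=3) dosed at 5 mg/kg nominal, TCEP-treated 50 mM HEPES solution, either as i.v. bolus (cephalic or saphenous vein) or orally. Arterial cannula blood into heparin/NEM tubes for up to 9 days. Plasma parent and homodisulfide measured by LC-MS/MS; Tmax observed.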

[4] = Cmax in Sprague-Dawley rat kidney at 10 mg/kg, po administered as single dose measured per gm of tissue by LC-MS/MS analysis; type: ADME, organism-based; set-up: dose 10 mg/kg, route oral
Summary of the method: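 Male Sprague-Dawley rats were dosed orally with 10 mg/kg/day, either once or daily for 5 days; n = 4 per group. Blood was taken by cardiac puncture and liver, kidney, brain and sciatic nerve were collected at 0–8 h post-dose. Tissues were homogenized in PBS containing NEM at equal volume per gram. NEM-derivatized analyte was extracted with methanol and quantified by LC-MS/MS (1–5000 ng/ml). Cmax is the observed value.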

[5] = Phase 2 metabolic stability in mouse liver microsomes assessed as compound remaining at 10 uM measured for 1 hr by LC-MS/MS analysis; type: ADME; settings: read-out: Stability
Summary of the method: (§1)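 Glucuronidation in liver microsomes of the named species, 0.5 mg/ml protein, compound at 10 μM final, in 50 mM Tris-HCl pH 7.5 with 8 mM MgCl2 and 25 μg/ml alamethicin. Preincubated at 37°C, then started with 2 mM UDPGA (final); cofactor-free controls run alongside. Duplicate reactions, sampled up to 1 h, quenched with cold acetonitrile plus internal standard; disappearance followed by LC-MS/MS.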

[6] = Phase 2 metabolic stability in human liver microsomes assessed as compound remaining at 10 uM measured for 1 hr by LC-MS/MS analysis; type: ADME; settings: read-out: Stability
Summary of the method: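 For glucuronidation, compound was preincubated at 37°C in 50 mM Tris-HCl, pH 7.5, with 0.5 mg/ml liver microsomes, 8 mM MgCl2 and 25 µg/ml alamethicin. Reactions were started in duplicate with 2 mM UDPGA (final). Samples were taken up to 1 h, quenched with acetonitrile containing internal standard, and compound disappearance was measured by LC-MS/MS.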

[7] = Phase 1 metabolic stability in dog liver microsomes assessed as compound remaining at 10 uM measured for 1 hr by LC-MS/MS analysis in absence of cofactors; type: ADME, Canis lupus familiaris; settings: read-out: Stability
Summary of the method: (§2)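 Cofactor-free controls were run for each microsomal incubation: 0.5 mg/ml liver microsomes with 10 µM compound, omitting cofactors, so that cofactor-independent degradation could be measured. Samples were taken up to 1 h, quenched with acetonitrile containing internal standard, and the percent remaining was determined by LC-MS/MS.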

[8] = Phase 2 metabolic stability in mouse liver microsomes assessed as compound remaining at 10 uM measured for 1 hr by LC-MS/MS analysis in absence of cofactors; type: ADME; settings: read-out: Stability; summary of the method: as §1
[9] = Phase 2 metabolic stability in human liver microsomes assessed as compound remaining at 10 uM measured for 1 hr by LC-MS/MS analysis in absence of cofactors; type: ADME; settings: read-out: Stability; summary of the method: as §2
[10] = Metabolic stability in Sprague-Dawley rat plasma assessed as compound remaining at 5 uM after 1 hr by LC-MS/MS analysis; type: ADME, cell-free; settings: read-out: Stability
Summary of the method: (§3)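 Compound at 5 and 10 µM was incubated at 37°C in Sprague-Dawley rat or cynomolgus monkey plasma. Aliquots taken at 0, 30 and 60 min were quenched with acetonitrile and analyzed by LC-MS/MS. Percent remaining = analyte/internal-standard area ratio at time t divided by that at time 0.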

[11] = Metabolic stability in Sprague-Dawley rat plasma assessed as compound remaining at 10 uM after 1 hr by LC-MS/MS analysis; type: ADME, cell-free; settings: read-out: Stability; summary of the method: as §3
[12] = Tmax in Sprague-Dawley rat at 0.1 mg/kg, po administered via gavage measured under fasted conditions by LC-MS/MS analysis; type: ADME, organism-based; set-up: dose 0.1 mg/kg, route oral; settings: in vivo
Summary of the method: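 Jugular-cannulated male Sprague-Dawley rats, 280–330 g, fasted overnight to 4 h post-dose. Single dose in 50 mM HEPES-buffered saline pH 7.4, by oral gavage or as tail-vein i.v. bolus. Blood into heparin/NEM tubes at 0–24 h. Plasma measured by LC-MS/MS; noncompartmental analysis; Tmax observed; Vd = dose/(AUCinf·λz).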

[13] = AUC(0 to infinity) in Sprague-Dawley rat at 1 mg/kg, po administered via gavage measured under fasted conditions by LC-MS/MS analysis; type: ADME, organism-based; set-up: time infinity, dose 1 mg/kg, route oral; settings: plasma
Summary of the method: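 Fasted male Sprague-Dawley rats (280–330 g) received 0.1, 1, 10 or 30 mg/kg by oral gavage in 50 mM HEPES buffered saline, pH 7.4. Blood drawn at 0.25–24 h into heparin/NEM tubes; plasma analyzed by LC-MS/MS. Cmax taken as observed. AUC by linear trapezoidal rule with extrapolation by λz. Cl/F and Vd/F reported. Mean ± S.D., n = 4–9.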

[14] = AUC(0 to infinity) in Sprague-Dawley rat at 30 mg/kg, iv administered as bolus injection measured under fasted conditions by LC-MS/MS analysis; type: ADME, organism-based; set-up: time infinity, dose 30 mg/kg, route intravenous; settings: plasma
Summary of the method: (§4)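 Male Sprague-Dawley rats (280–330 g), jugular vein cannulated, fasted overnight until 4 h post-dose. Single tail-vein bolus of 0.1, 1, 10 or 30 mg/kg in 50 mM HEPES buffered saline, pH 7.4. Blood drawn 0–24 h into heparin tubes containing NEM. Plasma quantified by LC-MS/MS after NEM derivatization. Noncompartmental analysis: AUClast by linear trapezoidal rule, Cl = dose/AUC0-∞. Mean ± S.D., n = 4–9.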

[15] = AUC(0 to last) in Sprague-Dawley rat at 10 mg/kg, iv administered as bolus injection measured under fasted conditions by LC-MS/MS analysis; type: ADME, organism-based; set-up: time 0 - last, dose 10 mg/kg, route intravenous; settings: plasma; summary of the method: as §4
[16] = Half life in Sprague-Dawley rat at 1 mg/kg, iv administered as bolus injection measured under fasted conditions by LC-MS/MS analysis; type: ADME, organism-based; set-up: dose 1 mg/kg, route intravenous; settings: in vivo
[17] = Half life in Sprague-Dawley rat at 1 mg/kg, po administered via gavage measured under fasted conditions by LC-MS/MS analysis; type: ADME, organism-based; set-up: dose 1 mg/kg, route oral; settings: in vivo

AUC(0-inf) [1]: 37100 ng·h/mL | Cmax [2]: 57.2 µg/mL | beta t1/2 (Rattus norvegicus): 105 h | Tmax [3]: 4.8 min | Cmax [4]: 405 ng/g | remaining at 1 h, 10 µM [5]: > 90% | remaining at 1 h, 10 µM [6]: > 90% | remaining at 1 h, 10 µM [7]: > 90% | remaining at 1 h, 10 µM [8]: > 90% | remaining at 1 h, 10 µM [9]: > 90% | remaining at 1 h, 5 µM [10]: 55% | remaining at 1 h, 10 µM [11]: 64.5% | Tmax [12]: 0.83 h | AUC(0-inf) [13]: 3210 ng·h/mL | AUC(0-inf) [14]: 204000 ng·h/mL | AUC(0-t) [15]: 90200 ng·h/mL | half-life [16]: 3.25 h | half-life [17]: 3.72 h
SMILES: O=C(O)c1cccc(-c2cccc(CCS)c2C(=O)O)c1
